{
  "source": "ChEMBL document CHEMBL1147796",
  "about": "“New potent P-glycoprotein inhibitors carrying a polycyclic scaffold” (J Med Chem, 2006)",
  "key": {"[1]": {"target": "T1, ATP-dependent translocase ABCB1 (Homo sapiens, UniProt P08183)", "T1 sequence (P08183 whole entry)": "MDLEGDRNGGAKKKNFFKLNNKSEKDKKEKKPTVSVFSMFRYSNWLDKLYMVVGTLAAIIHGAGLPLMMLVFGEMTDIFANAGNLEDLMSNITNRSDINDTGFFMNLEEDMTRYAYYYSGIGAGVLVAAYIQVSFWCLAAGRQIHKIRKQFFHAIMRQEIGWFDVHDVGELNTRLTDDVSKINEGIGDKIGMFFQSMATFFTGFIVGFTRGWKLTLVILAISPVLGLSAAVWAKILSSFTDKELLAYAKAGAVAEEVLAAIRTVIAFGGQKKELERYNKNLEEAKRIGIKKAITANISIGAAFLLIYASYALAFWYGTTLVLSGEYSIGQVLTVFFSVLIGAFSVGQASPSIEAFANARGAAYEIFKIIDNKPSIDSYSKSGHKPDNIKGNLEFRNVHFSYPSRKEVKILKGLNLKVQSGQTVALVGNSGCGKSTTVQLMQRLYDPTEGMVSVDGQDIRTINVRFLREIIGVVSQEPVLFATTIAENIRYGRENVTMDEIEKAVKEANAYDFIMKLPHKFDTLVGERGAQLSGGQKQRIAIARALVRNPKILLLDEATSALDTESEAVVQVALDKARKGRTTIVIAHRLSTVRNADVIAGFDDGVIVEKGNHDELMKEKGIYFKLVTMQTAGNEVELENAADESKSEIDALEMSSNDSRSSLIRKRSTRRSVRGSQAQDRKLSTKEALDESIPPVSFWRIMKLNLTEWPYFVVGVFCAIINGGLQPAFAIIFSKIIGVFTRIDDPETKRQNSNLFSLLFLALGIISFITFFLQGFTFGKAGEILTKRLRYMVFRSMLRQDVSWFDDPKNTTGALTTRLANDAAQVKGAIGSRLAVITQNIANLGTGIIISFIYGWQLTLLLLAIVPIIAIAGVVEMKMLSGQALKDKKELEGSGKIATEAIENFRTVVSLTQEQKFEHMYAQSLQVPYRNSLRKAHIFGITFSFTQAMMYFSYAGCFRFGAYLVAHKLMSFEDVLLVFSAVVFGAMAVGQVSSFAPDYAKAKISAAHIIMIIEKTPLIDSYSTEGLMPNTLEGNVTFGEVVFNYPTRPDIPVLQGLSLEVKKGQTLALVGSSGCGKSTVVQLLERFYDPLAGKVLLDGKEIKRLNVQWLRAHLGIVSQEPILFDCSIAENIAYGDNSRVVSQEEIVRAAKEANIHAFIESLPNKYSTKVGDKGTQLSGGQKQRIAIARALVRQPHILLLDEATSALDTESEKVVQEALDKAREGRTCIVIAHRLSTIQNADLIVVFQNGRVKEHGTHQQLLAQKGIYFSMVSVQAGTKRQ", "assay": "Reversal of multi-drug resistance in L5178Y cells transfected with human MDR1 as relative fluorescent rhodamine123 activity at 0.1 ug/mL", "format": "cell-based", "procedure,_shortened": "(§1)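 L5178Y mouse T-cell lymphoma subline carrying the human MDR1 gene, with the parental drug-sensitive line also listed. A larger number of cells was exposed to compound for 30 min. Rhodamine 123 accumulation was read by fluorescence, and P-gp-mediated efflux reversal was expressed as a fluorescence activity ratio.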"}, "[2]": {"target": "T1, ATP-dependent translocase ABCB1", "assay": "Reversal of multi-drug resistance in L5178Y cells transfected with human MDR1 as relative fluorescent rhodamine123 activity at 1 ug/mL", "format": "cell-based", "procedure,_shortened": "as §1"}, "[3]": {"target": "T1, ATP-dependent translocase ABCB1", "assay": "Antiproliferative activity against human MDR1 transfected mouse L5178Y cell line", "format": "functional, cell-based", "conditions": "read-out: ID50 (the source's name) (converted)"}},
  "data": [
    {"compound": "COc1ccc(CCN(C)CCN2C(=O)C3C4c5ccccc5C(c5ccccc54)C3C2=O)cc1OC", "note": "(centres undefined)", "values": [
      {"measurement": "Ratio", "setting": "[1]", "value": 2.76},
      {"measurement": "Ratio", "setting": "[2]", "value": 47.85},
      {"measurement": "GI50", "setting": "[3]", "value": 4.23, "unit": "µM"}
    ]},
    {"compound": "COc1ccc(CCN(C)CCCN2C(=O)C3C4c5ccccc5C(c5ccccc54)C3C2=O)cc1OC", "note": "(centres undefined)", "values": [
      {"measurement": "Ratio", "setting": "[1]", "value": 7.91},
      {"measurement": "Ratio", "setting": "[2]", "value": 28.62},
      {"measurement": "GI50", "setting": "[3]", "value": 5.72, "unit": "µM"}
    ]},
    {"compound": "COc1ccc(CCN(C)CC#CCN2C(=O)C3C4c5ccccc5C(c5ccccc54)C3C2=O)cc1OC", "note": "(centres undefined)", "values": [
      {"measurement": "Ratio", "setting": "[1]", "value": 2.65},
      {"measurement": "Ratio", "setting": "[2]", "value": 89.35},
      {"measurement": "GI50", "setting": "[3]", "value": 2.55, "unit": "µM"}
    ]}
  ]
}
